Test [1] deals with T1, FepA (Escherichia coli, UniProt P05825).
T1 sequence (P05825 23-746): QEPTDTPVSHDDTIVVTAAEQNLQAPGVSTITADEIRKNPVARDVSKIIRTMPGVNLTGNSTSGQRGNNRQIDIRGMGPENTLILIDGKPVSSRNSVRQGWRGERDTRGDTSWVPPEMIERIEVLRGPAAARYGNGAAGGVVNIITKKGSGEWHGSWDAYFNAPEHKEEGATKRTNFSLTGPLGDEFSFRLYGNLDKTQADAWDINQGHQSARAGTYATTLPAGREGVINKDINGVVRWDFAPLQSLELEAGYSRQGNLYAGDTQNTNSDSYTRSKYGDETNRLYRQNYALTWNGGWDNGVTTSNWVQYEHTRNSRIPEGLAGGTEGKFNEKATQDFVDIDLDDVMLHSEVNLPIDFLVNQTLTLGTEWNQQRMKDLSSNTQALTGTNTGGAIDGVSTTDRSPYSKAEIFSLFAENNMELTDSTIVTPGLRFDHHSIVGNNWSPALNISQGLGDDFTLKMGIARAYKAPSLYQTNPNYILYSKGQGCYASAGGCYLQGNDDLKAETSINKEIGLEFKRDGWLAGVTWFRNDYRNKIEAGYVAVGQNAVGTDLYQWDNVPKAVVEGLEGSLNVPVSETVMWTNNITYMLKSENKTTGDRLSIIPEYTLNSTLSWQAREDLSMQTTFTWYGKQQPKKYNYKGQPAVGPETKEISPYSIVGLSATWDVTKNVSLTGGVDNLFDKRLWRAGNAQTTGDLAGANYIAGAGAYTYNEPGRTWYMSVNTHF
The following applies: ref Newton et al., 1999; Annamalai et al., 2004; cited from earlier work.

Test [2] is described as follows: Rapid-mixing stopped-flow FM quenching during FeEnt binding, live bacteria. On the set-up: species or system Escherichia coli. The following applies: live bacteria expressing FepAT216C-FM. In a few lines: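 Live, highly fluorescein-maleimide-labeled bacteria expressing the Cys-substituted FepA were rapid-mixed with FeEnt in a stopped-flow chamber, with emission quenching recorded at 520 nm. Rate constants, with standard errors, came from exponential decay fits (A(t) = A0e^−kt + offset). Half-times were calculated as −ln 0.5/k.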

The nature of test [3]: Extent of FeEnt-induced quenching of FM fluorescence in live cells. It counts as cell-based, Escherichia coli. As to conditions: 10 nM FeEnt, 2.5 × 10^7 cells/ml, FM-labeled mutants. In a few lines:
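Hosts were tonB+ ΔfepA or ΔtonB ΔfepA E. coli expressing plasmid-borne Cys-substituted FepA, grown in iron-deficient MOPS medium to late log. 10^10 cells were labeled with 5 µM fluorescein-5-maleimide in 50 mM Na2HPO4, 0.9% NaCl, pH 6.5, for 5 min at 37°C. Labeling was quenched with β-mercaptoethanol, and cells were resuspended in PBS with 0.4% glucose. FeEnt was added to 2.5 × 10^7 cells in 3 ml, stirred at 2°C, with emission read at 520 nm.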

A short description of test [4]: Rapid-mixing stopped-flow FM quenching during FeEnt binding, OM fragments. On the set-up: species or system Escherichia coli. The following applies: biphasic decay.

Changes are numbered by the printed parent chain. Numbers in names are those of the source.

Consider `O=C(N[C@H]1COC(=O)[C@@H](NC(=O)c2cccc([O-])c2[O-])COC(=O)[C@@H](NC(=O)c2cccc([O-])c2[O-])COC1=O)c1cccc([O-])c1[O-].[Fe+3]` [FeEnt, ferric enterobactin], for which, in test [1], the FeEnt turnover number was roughly 0.03 s⁻¹.

B1: T216C (protein, UniProt P05825 23-746, looked up, variant T216C)
Ferrienterobactin receptor: T1 sequence (P05825 23-746) with T216C
Consider B1, for which the “k (SE), rate of FM quenching” value in test [2] was 1.08 (0.08) s^−1. Further, the “Quenching of FM emissions by FeEnt binding” value in test [3] is on record as greater than 60%.

B2: S271C (protein, UniProt P05825 23-746, looked up, variant S271C)
Ferrienterobactin receptor: T1 sequence (P05825 23-746) with S271C
For the molecule B2, the “k (SE), second kinetic phase” value in test [4] was 0.31 (0.04) s^−1.

Source of the values: PMC4076525 (The Journal of General Physiology, 2014).
